Laboratory results published in PMC4429801 (Journal of nuclear medicine : official publication, Society …, 2009).

What was measured:
rats = conditions: 2.3 mmol/kg; cited from earlier work
CWR22rv1 xenografts [1] = assay: Single-isotope in vivo biodistribution; set-up: species or system mice; conditions: for Tumor uptake of the tracer: tail vein, nude mice
Method in brief: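 Nude mice (20–25 g) carried CWR22rv1 tumours grown from 5 × 10^6 cells in medium/Matrigel, injected s.c. at the right forelimb. They received 3.7–5.5 MBq (100–150 µCi) of the 18F test compound in 200 µL saline by tail vein; dose per animal came from syringe readings before and after injection. Organs were harvested at 1, 2, 3 and 4 h and γ-counted (400–600 keV, decay-corrected) for %ID/g and tumour-to-organ ratios; n = 3 per time point, mean ± SD.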

CWR22rv1 tumors = assay: Dual-isotope comparative biodistribution; type: in vivo, mice; conditions: 1 h after simultaneous tail vein injection
Method in brief: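 Nude mice bearing subcutaneous CWR22rv1 xenografts received, by tail vein, 200 µL saline containing 3.7 MBq of the 18F test compound and about 0.0037 MBq 14C-acetate, and were euthanized 1 h later. 18F was γ-counted (400–600 keV, decay-corrected). Samples were then solubilised and held 1 d at 4°C, and 14C was read by liquid scintillation with external-standard quench correction. %ID/g = activity/decay-corrected injected activity/organ weight; n = 4, mean ± SD.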

CWR22rv1 xenografts [2] = assay: Small-animal PET 1 h after tail vein injection; type: in vivo, mice; conditions: 1 h after administration via tail vein
Method in brief: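 CWR22rv1-xenografted nude mice, not fasted, received 11.1 MBq (300 µCi) of the 18F test compound by tail vein. They were held under 2% isoflurane in oxygen (2 L/min) and scanned on a small-animal PET at 1 h for 5 min, using a 350–700 keV window and 6 ns coincidence window. Images were corrected for nonuniformity, dead time and decay, but not for attenuation, scatter or partial volume. %ID/g came from a phantom-derived calibration factor.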

[3] = Octanol–water partition coefficient study; type: physicochemical; conditions: 1-octanol/phosphate-buffered saline
Method in brief: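 The 18F test compound (20 µL, ~10–20 µCi in saline) was added to 5 mL each of 1-octanol and phosphate-buffered saline at pH 6.4, 7.0, 7.4 or 8.4. The mixture was vortexed 1 min and centrifuged 5 min.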

## CC(F)C(=O)O (stereo not shown) [FPA]
rats
  Acute toxicity: no acute toxicity

## CC([18F])C(=O)O (stereo not shown) [^18F-FPA, 2-^18F-fluoropropionic acid]
CWR22rv1 xenografts [1]; 1, 2, 3, and 4 h after injection
  Tumor-to-organ ratio, heart: around 0.95
CWR22rv1 xenografts [1]; 1 h after injection
  Tumor uptake of the tracer: 5.52 ± 0.35 %ID/g
CWR22rv1 xenografts [1]; 2 h after injection
  Tumor uptake of the tracer: 5.53 ± 0.42 %ID/g
CWR22rv1 xenografts [1]; 3 h after injection
  Tumor uptake of the tracer: 5.74 ± 0.54 %ID/g
CWR22rv1 xenografts [1]; 4 h after injection
  Tumor uptake of the tracer: 5.34 ± 0.19 %ID/g
CWR22rv1 xenografts [1]; PET and biodistribution studies, low bone uptake
  Defluorination in vivo: no evidence of defluorination
CWR22rv1 tumors
  Tumor-to-organ ratio, Blood: 1.03
  Tumor-to-organ ratio, Bone: 4.23
  Tumor-to-organ ratio, Brain: 1.27
  Tumor-to-organ ratio, Kidneys: 1.70
  Tumor-to-organ ratio, Large intestine: 1.91
  Tumor-to-organ ratio, Liver: 1.26
  Tumor-to-organ ratio, Lungs: 1.77
  Tumor-to-organ ratio, Muscle: 1.94
  Tumor-to-organ ratio, Small intestine: 1.62
  Tumor-to-organ ratio, Spleen: 1.62
  Tumor-to-organ ratio, Stomach: 2.80
  Tumor-to-organ ratio, Tumor: 1.00
  Tumor-to-organ ratio, heart: 1.30
CWR22rv1 tumors; n = 4
  %ID/g, Blood: 6.88 ± 0.64 %ID/g
  %ID/g, Bone: 1.68 ± 0.54 %ID/g
  %ID/g, Brain: 5.57 ± 0.33 %ID/g
  %ID/g, Heart: 5.46 ± 0.63 %ID/g
  %ID/g, Kidneys: 4.17 ± 0.60 %ID/g
  %ID/g, Large intestine: 3.71 ± 1.09 %ID/g
  %ID/g, Liver: 5.61 ± 0.50 %ID/g
  %ID/g, Lungs: 4.00 ± 0.26 %ID/g
  %ID/g, Muscle: 3.66 ± 0.50 %ID/g
  %ID/g, Small intestine: 4.37 ± 1.15 %ID/g
  %ID/g, Spleen: 4.36 ± 0.85 %ID/g
  %ID/g, Stomach: 2.53 ± 1.04 %ID/g
CWR22rv1 tumors; CWR22rv1 tumors, n = 4
  %ID/g, Tumor: 7.08 ± 0.80 %ID/g
CWR22rv1 xenografts [2]
  Uptake in the brain (PET): 4.6 %ID/g
  Uptake in the heart (PET): 4.0 %ID/g
CWR22rv1 xenografts [2]; CWR22rv1 tumor
  Uptake in the tumor (PET): 4.4 %ID/g
[3]; pH 6.4
  logP: −2.89 ± 0.02
[3]; pH 7.0
  logP: −3.08 ± 0.04
[3]; pH 7.4
  logP: −2.97 ± 0.13
[3]; pH 8.4
  logP: −3.07 ± 0.03
